Reference: ChEMBL document CHEMBL1124347, “Enantioselectivity of muscarinic antagonists. Isomeric 2-cyclohexyl-2-phenyl-5-[(dimethylamino)methyl]-1,3-oxathiolane 3-oxide methiodides” (J Med Chem, 1989)

Tests used:
[1] = target: Muscarinic acetylcholine receptor; assay: Dissociation constant estimated by Schild analysis for antimuscarinic activity in guinea pig bladder; format: protein assay, Cavia porcellus
In short: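 Longitudinal bladder strip (2 mm wide, urethra to apex) in PSS at 37 °C, with isometric recording. Tissue was equilibrated 30 min, and carbachol control curves were run as for ileum. Dose ratios (carbachol ED50 after/before antagonist) were taken at 3–4 antagonist concentrations, each tested 4–8 times. pA2 came from Schild plots with slope fixed at −1.0.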

[2] = target: Muscarinic acetylcholine receptor; assay: Dissociation constant estimated by Schild analysis for antimuscarinic activity in guinea pig heart; format: protein assay, Cavia porcellus
In short: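 Guinea pig heart preparation with carbachol as agonist and water as solvent for drugs. Dose ratios (carbachol ED50 with/without antagonist) were measured at 3–4 antagonist concentrations, 4–8 replicates each. Parallel untreated tissues monitored sensitivity drift. pA2 was estimated by Schild analysis with slope constrained to −1.0; means ± SE.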

[3] = target: Muscarinic acetylcholine receptor; assay: Dissociation constant estimated by Schild analysis for antimuscarinic activity for guinea pig ileum; format: tissue-based, Cavia porcellus
In short: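 Terminal ileum segments (2 cm, taken about 5 cm from the ileocecal junction) in PSS at 37 °C, with isotonic recording. After 30 min equilibration, carbachol dose–response curves were run at 30-min intervals; the second served as control. Antagonist was applied for 30 min, then the carbachol curve repeated. Dose ratios were taken at 3–4 concentrations, n=4–8 each. pA2 came from Schild analysis, slope constrained to −1.0.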

Row | pA2 [1] | pA2 [2] | pA2 [3] | SMILES
1 | 5.56 | 5.44 | 5.96 | C[N+](C)(C)C[C@@H]1C[S+]([O-])[C@@](c2ccccc2)(C2CCCCC2)O1.[I-] (single isomer, unassigned; (+)-8)
2 | 6.96 | 6.53 | 6.91 | C[N+](C)(C)C[C@@H]1C[S@+]([O-])[C@](c2ccccc2)(C2CCCCC2)O1.[I-] (stereo in doubt; (+\-)-4)
3 | 6.07 | 6.01 | 6.17 | C[N+](C)(C)C[C@@H]1C[S+]([O-])[C@@](c2ccccc2)(C2CCCCC2)O1.[I-] (single isomer, unassigned; (-)-8)
4 | 5.49 | 5.37 | 5.52 | C[N+](C)(C)C[C@@H]1C[S+]([O-])[C@@](c2ccccc2)(C2CCCCC2)O1.[I-] (single isomer, unassigned; (-)-7)
5 | 5.83 | 5.93 | 5.93 | C[N+](C)(C)C[C@@H]1C[S+]([O-])[C@@](c2ccccc2)(C2CCCCC2)O1.[I-] (mixture of isomers; form 1)
6 | 5.94 | 5.54 | 6.07 | C[N+](C)(C)C[C@@H]1C[S@@+]([O-])[C@](c2ccccc2)(C2CCCCC2)O1.[I-] (stereo in doubt; (+)-3)
7 | 7.53 | 7.45 | 7.73 | C[N+](C)(C)C[C@@H]1C[S+]([O-])[C@@](c2ccccc2)(C2CCCCC2)O1.[I-] (mixture of isomers; form 2)
8 | 5.52 | 5.48 | 5.55 | C[N+](C)(C)C[C@@H]1C[S@+]([O-])[C@](c2ccccc2)(C2CCCCC2)O1.[I-] (stereo in doubt; (-)-4)
9 | 7.73 | 7.69 | 7.84 | C[N+](C)(C)C[C@@H]1C[S+]([O-])[C@@](c2ccccc2)(C2CCCCC2)O1.[I-] (single isomer, unassigned; (+)-7)
10 | 5.89 | 5.96 | 6.05 | C[N+](C)(C)C[C@@H]1C[S@@+]([O-])[C@](c2ccccc2)(C2CCCCC2)O1.[I-] (racemic)
11 | 5.88 | 6.24 | 5.75 | C[N+](C)(C)C[C@@H]1C[S@@+]([O-])[C@](c2ccccc2)(C2CCCCC2)O1.[I-] (stereo in doubt; (-)-3)
12 | 7.19 | 6.8 | 7.19 | C[N+](C)(C)C[C@@H]1C[S@+]([O-])[C@](c2ccccc2)(C2CCCCC2)O1.[I-] (stereo in doubt; (+)-4)
